A selection: hits, their analogues and other compounds. The true share with any hit is near 2.3%.
ABHD4 inh: inhibitors of mouse ABHD4; purified mABHD4, FP-Rh probe fluorescence polarization; 370,000 compounds, 0.54% hits; inhibition, % at 8.92 µM;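 active = inhibition exceeding the mean over every tested compound plus 3 SD, cut at about 30% in these data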
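Assay system: wild-type mouse ABHD4 protein; compound: single nominal dose of 8.92 µM, 0.89% DMSO final; schedule: 45 min + 60 min at 25 °C; measured by: FP readout, ex 525 nm / em 598 nm; evaluation: % inhibition of FP-Rh probe binding versus controls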
HTRA1 inh: inhibitors of human serine peptidase HTRA1. inhibition, % at 5.96 µM. 340,000 compounds, 0.5% hits. recombinant HTRA1, FP-rhodamine activity-based probe, fluorescence polarization. Q92743; in the data active = inhibition above about 36%
pPAFAH FP inh: pPAFAH (human) enzyme inhibition | inhibition, % at 3.39 µM | 330,000 compounds, 1.5% hits | recombinant pPAFAH, FP-rhodamine probe fluorescence polarization;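 active = inhibition above the mean inhibition across the screen plus 3 SD, cut at about 25% in these data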;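 note: inhibitors block binding of the rhodamine activity-based probe so polarization drops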
SIAE inh: blocks human sialic acid acetylesterase | inhibition, % at 9.66 µM | SIAE FP-Rh probe binding, fluorescence polarization | AID 1053197 | Q9HAT2 | 370,000 compounds, 0.69% hits;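 active = inhibition above a cutoff: mean of compounds within the control limits plus 3 SD of those, cut at about 17% in these data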
Target sequence (Q9HAT2 whole entry, looked up): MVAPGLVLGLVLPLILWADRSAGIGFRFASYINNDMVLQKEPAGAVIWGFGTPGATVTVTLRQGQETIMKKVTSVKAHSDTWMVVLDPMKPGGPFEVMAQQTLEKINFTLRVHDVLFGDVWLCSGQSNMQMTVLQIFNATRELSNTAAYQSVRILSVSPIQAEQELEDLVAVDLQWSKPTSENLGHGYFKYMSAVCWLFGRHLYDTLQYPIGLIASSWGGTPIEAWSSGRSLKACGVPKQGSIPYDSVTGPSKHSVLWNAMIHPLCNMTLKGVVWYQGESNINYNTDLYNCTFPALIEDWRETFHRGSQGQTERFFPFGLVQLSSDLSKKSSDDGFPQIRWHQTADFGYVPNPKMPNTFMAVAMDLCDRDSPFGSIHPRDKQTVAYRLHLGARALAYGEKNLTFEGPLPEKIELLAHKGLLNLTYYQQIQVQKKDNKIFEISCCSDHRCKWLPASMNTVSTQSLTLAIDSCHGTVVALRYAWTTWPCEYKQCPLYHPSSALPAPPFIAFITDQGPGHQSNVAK
TCR-CD3 inh: blocks the human TCR-CD3 interaction. inhibition, % at 9.4 µM. AID 651800. 360,000 compounds, 0.37% hits. TAMRA-labeled TCR probe fluorescence, biochemical; in the data active = inhibition above about 19%;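 note: recombinant mutant TCR 2C K166C tagged with TAMRA read by polarization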
pPAFAH FP conf: confirmation of human plasma PAF acetylhydrolase (pPAFAH) inhibitors | shares compounds with pPAFAH FP inh | recombinant pPAFAH, FP-Rh probe fluorescence polarization | inhibition, % at 3.39 µM | 2,300 compounds, 72% hits | AID 463230;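 active = mean inhibition of the triplicate above the hit cutoff set for the earlier primary screen, cut at about 25% in these data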
Of the large screens only hits and unclear results are named; the others gave an inactive call (follow-up assays come after a bar, where shown).

COc1ccc(N(CC(=O)NCCSCc2c(F)cccc2Cl)S(C)(=O)=O)cc1OC	none (no result: ABHD4 inh, SIAE inh, TCR-CD3 inh)
Cc1cccc(N2C(=O)c3cccc4c(N)ccc(c34)C2=O)c1	none
COC(=O)c1ccc2nc(-c3ccco3)c(Cc3ccccc3OC)n2c1	none (no result: HTRA1 inh, pPAFAH FP inh)
O=C(Oc1nsnc1N1CCOCC1)N1CCCCC1	pPAFAH FP inh 57 | pPAFAH FP conf 50
O=C1N(Cc2ccccc2)c2ccccc2C12CCCc1oc(CCc3ccccc3)nc12 (stereo not drawn)	none (no result: HTRA1 inh, pPAFAH FP inh, TCR-CD3 inh)
O=[N+]([O-])c1ccc(Nc2ccccc2)c2nonc12	none
O=C(Nc1ccccc1NC(=O)NC1CCCCC1)NC1CCCCC1	none
Cc1ccccc1-n1c(SCC(=O)N2CCOCC2)nc(O)cc1=O	pPAFAH FP inh 39 | pPAFAH FP conf inactive
CCN(CC)c1ccc(N2C(=O)CSC2=S)cc1	pPAFAH FP inh 48 | pPAFAH FP conf inactive
CSc1nc(N(C)CCO)c2sc3nc(-c4ccco4)c4c(c3c2n1)CCC4	pPAFAH FP inh 40 (no result: ABHD4 inh, SIAE inh, TCR-CD3 inh) | pPAFAH FP conf inactive
Cc1ccccc1NC(=O)Nc1ccc2c(c1)C(=O)N(C)[C@H]1CC[C@H](CC(=O)NCC3CC3)O[C@@H]1CO2	none (no result: HTRA1 inh, pPAFAH FP inh, TCR-CD3 inh)
N#Cc1cc2c(=O)n3ccccc3nc2n(Cc2ccco2)c1=NC(=O)c1ccco1	pPAFAH FP inh 37 | pPAFAH FP conf inactive
Cc1cccc(N2CCN(C(=O)c3ccc(CS(=O)Cc4cccc(Cl)c4)o3)CC2)c1C (stereo not drawn)	pPAFAH FP inh 43 | pPAFAH FP conf inactive
COc1ccccc1NS(=O)(=O)c1ccc(NC(=O)c2nc3ncccn3n2)cc1	none (no result: pPAFAH FP inh)
COC(=O)c1ccc(Cn2ccc3ccc(-c4ccc5ccn(C(=O)c6ccc(C)cc6)c5c4)cc32)cc1	none (no result: HTRA1 inh, pPAFAH FP inh, TCR-CD3 inh)
CCNc1c2c3c(cccc3n(C)c1=O)C(=O)c1ccccc1-2	pPAFAH FP inh 53 (no result: ABHD4 inh, HTRA1 inh, SIAE inh, TCR-CD3 inh) | pPAFAH FP conf 45
N#CCc1nn2c3c(cnc2c1C#N)C(=O)CCC3	pPAFAH FP inh 53 | pPAFAH FP conf inactive
CN1CCN(C(=O)c2cc3sc4ccccc4c3s2)CC1	pPAFAH FP inh 52 (no result: HTRA1 inh) | pPAFAH FP conf inactive
C[C@H]1CN([C@@H](C)CO)C(=O)c2cccc(NS(=O)(=O)c3ccc(F)cc3)c2O[C@H]1CN(C)Cc1ccc(Cl)c(Cl)c1	pPAFAH FP inh 37 | pPAFAH FP conf 46
Cc1c(C#N)c(O)[nH]c(=O)c1N=Nc1ccc(Cl)c(C(=O)O)c1	none
COc1ccccc1Oc1c(C)oc2c(CN3CCN(CCO)CC3)c(O)ccc2c1=O	pPAFAH FP inh 41 (no result: HTRA1 inh) | pPAFAH FP conf inactive
O=c1[nH]c(Nc2ccccc2)cc2cc(Br)ccc12	none
CC(=O)C1=C(O)C(=O)N(c2ccc(S(N)(=O)=O)cc2)C1c1cccc([N+](=O)[O-])c1 (stereo not drawn)	none
COC(=O)CC1=NN(c2ccccc2)C(=O)/C1=C\c1ccc(OC)cc1	none
O=C(c1ccc(F)cc1)C1CCN(c2ncnc3sccc23)CC1	none (no result: HTRA1 inh, pPAFAH FP inh, TCR-CD3 inh)
COc1ccc2[nH]c(C)c(CCNC(=S)Nc3ccccc3C)c2c1	none
Cc1ccnc(NC(c2ccccc2)c2ccc3cccnc3c2O)c1 (stereo not drawn)	none (no result: pPAFAH FP inh)
COc1ccc(N2CCN(C(=O)c3ccc(CS(=O)Cc4ccc(Cl)cc4)o3)CC2)cc1 (stereo not drawn)	pPAFAH FP inh 36 | pPAFAH FP conf 28
O=C(Nc1ccc(F)cc1)Nc1c(-c2ccc(C(F)(F)F)cc2)nc2ncccn12	none (no result: HTRA1 inh, pPAFAH FP inh, TCR-CD3 inh)
COc1cc2c(ccc3cc(OC)c(OC)c(O)c32)cc1O	pPAFAH FP inh 39, TCR-CD3 inh 39 | pPAFAH FP conf inactive
CSc1nnc(CCCCCNC(=O)OC(C)(C)C)o1	none
CCCCNC(=O)c1sc(=S)n2c1[nH]c(=O)c1ccc(C(=O)NCCc3ccc(OC)c(OC)c3)cc12	pPAFAH FP inh 40 (no result: ABHD4 inh, SIAE inh, TCR-CD3 inh) | pPAFAH FP conf 42
CC(=O)c1cccc(-c2ccc3c(=O)[nH]c(Nc4ccccc4)cc3c2)c1	pPAFAH FP inh 48 | pPAFAH FP conf 28
O=C(Oc1nsnc1N1CCOCC1)N1CCOCC1	pPAFAH FP inh 85 | pPAFAH FP conf 89
CC(=O)N1[C@H](CO)[C@@H](c2ccccc2)[C@@H]1CN(C(=O)c1ccc(F)cc1)C(C)C	none (no result: HTRA1 inh, pPAFAH FP inh, TCR-CD3 inh)
Cc1ccc2c(=O)n3c(nc2c1)C(CC(C)C)NC(=O)c1cccnc1-3 (stereo not drawn)	none (no result: pPAFAH FP inh)
Cc1cc(C(C#N)c2ccc(Cl)cc2)c(Cl)cc1NC(=O)c1cc(I)cc(I)c1O (stereo not drawn)	pPAFAH FP inh 47 | pPAFAH FP conf 41

Assay outcomes as filed in PubChem.
